In ChEMBL document CHEMBL1125383, “Benzazepinone calcium channel blockers. 4. Structure-activity overview and intracellular binding site” (J Med Chem, 1992):

Key:
[1] = target: T1, Voltage-gated L-type calcium channel (Rattus norvegicus, UniProt P22002+Q02485+P27732); assay: Percentage decrease in blood pressure at a dose of 135 uM/kg for 0-6 h in spontaneously hypertensive rats.; format: functional, tissue-based
Summary of the method: (§1)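 Spontaneously hypertensive rats, n = 5, given 135 µmol/kg orally; systolic pressure recorded directly; maximum percent fall from predrug control noted within 0-6, 6-12 and 12-18 h windows after dosing; mean of five rats.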

[2] = Partition coefficient (logP); format: physicochemical; conditions: octanol/water
[3] = Concentration required to cause 50% relaxation of maximal contraction in circumferential rabbit aorta strips in response to KCl (100 mM); format: functional, tissue-based, Oryctolagus cuniculus
[4] = target: T1, Voltage-gated L-type calcium channel; assay: Percentage decrease in blood pressure at a dose of 135 uM/kg for 12-18 hr in spontaneously hypertensive rats.; format: functional, tissue-based; summary of the method: as §1
[5] = target: T1, Voltage-gated L-type calcium channel; assay: Percentage decrease in blood pressure at a dose of 135 uM/kg for 6-12 hr in spontaneously hypertensive rats.; format: functional, tissue-based; summary of the method: as §1

Row | SMILES | logP [2] | IC50 ([3]; Oryctolagus cuniculus, Aorta) | IC50 [3] | Decrease in blood pressure [1] | Decrease in blood pressure [4] | Decrease in blood pressure [5]
1 | CCOC(=O)c1cccc2c1C[C@@H](c1ccc(OC)cc1)[C@@H](OC(C)=O)C(=O)N2CCN(C)C | 2.2 | – | – | 4% | 5% | 6%
2 | C=CC[C@H]1C(=O)N(CCN(C)C)c2ccccc2C[C@H]1c1ccc(OC)cc1 | 3.3 | – | – | 25% | 18% | 23%
3 | COc1ccc([C@@H]2Cc3c(cccc3C(F)(F)F)N(CCN(C)CCCCc3ccccc3)C(=O)[C@@H]2OC(C)=O)cc1 | – | 73 nM | – | 28% | 24% | 23%
4 | C=CCN(C)CCN1C(=O)[C@H](OC(C)=O)[C@H](c2ccc(OC)cc2)Cc2c1cccc2C(F)(F)F | – | 170 nM | – | 28% | 25% | 26%
5 | COc1ccc([C@@H]2Cc3c(cccc3C(F)(F)F)N(CCN3CCCC3)C(=O)[C@@H]2C)cc1 | – | 1100 nM | – | 8% | 11% | 10%
6 | CNCCN1C(=O)[C@H](OC(C)=O)[C@H](c2ccc(OCOC)cc2)Cc2c1cccc2C(F)(F)F | – | – | – | 6% | 8% | 8%
7 | CNCCN1C(=O)[C@H](OC(C)=O)[C@H](c2ccc(OC)cc2)Cc2c1cccc2C(F)(F)F | – | – | – | 32% | 32% | 34%
8 | CNCCN1C(=O)[C@H](OC(C)=O)[C@H](c2ccc(OCCOC)cc2)Cc2c1cccc2C(F)(F)F | – | 39000 nM | – | 5% | 7% | 5%
9 | COc1ccc([C@@H]2Cc3c(C(=O)OCc4ccccc4)cccc3N(CCN(C)C)C(=O)[C@@H]2OC(C)=O)cc1 | 3.3 | 3500 nM | – | 4% | 8% | 8%
10 | CCc1ccc([C@@H]2Cc3c(cccc3C(F)(F)F)N(CCN(C)C)C(=O)[C@@H]2C)cc1 | – | 2400 nM | – | 20% | 13% | 14%
11 | COc1ccc([C@@H]2Cc3c(ccc(Br)c3OC)N(CCN(C)C)C(=O)[C@@H]2C)cc1 | 3.4 | 85 nM | – | 9% | 14% | 12%
12 | COc1ccc([C@@H]2Cc3c(OC)cccc3N(CCN(C)C)C(=O)[C@@H]2OC(C)=O)cc1 | 1.9 | – | – | 0% | 1% | 0%
13 | CCCN(C)CCN1C(=O)[C@H](OC(C)=O)[C@H](c2ccc(OC)cc2)Cc2c1cccc2C(F)(F)F | – | 190 nM | – | 27% | 28% | 26%
14 | COc1ccc([C@@H]2Cc3c(cccc3C(F)(F)F)N(CCN(C)C(C)=O)C(=O)[C@@H]2O)cc1 | – | 2200 nM | – | – | – | –
15 | C#CCN(C)CCN1C(=O)[C@H](OC(C)=O)[C@H](c2ccc(OC)cc2)Cc2c1cccc2C(F)(F)F | – | 3300 nM | – | 26% | 25% | 25%
16 | CSc1ccc([C@@H]2Cc3c(cccc3C(F)(F)F)N(CCN(C)C)C(=O)[C@@H]2C)cc1 | – | 730 nM | – | 12% | 5% | 8%
17 | COc1ccc([C@@H]2Cc3c(OC)cccc3N(CCN(C)C)C(=O)[C@@H]2C)cc1 | 2.6 | 420 nM | – | 7% | 8% | 10%
18 | COc1ccc([C@@H]2Cc3c(Cl)cccc3N(CCN(C)C)C(=O)[C@@H]2OC(C)=O)cc1 | 2.4 | – | – | 9% | 11% | 8%
19 | COc1ccccc1[C@@H]1Cc2cc(Cl)ccc2N(CCN(C)C)C(=O)[C@@H]1OC(C)=O | – | – | – | 2% | 0% | 2%
20 | COc1ccc([C@@H]2Cc3c(C)cccc3N(CCN(C)C)C(=O)[C@@H]2OC(C)=O)cc1 | 1.7 | 2500 nM | – | 6% | 12% | 10%
21 | CCC[C@H]1C(=O)N(CCN(C)C)c2ccccc2C[C@H]1c1ccc(OC)cc1 | – | 340 nM | – | 10% | 12% | 11%
22 | CNC(=O)CN1C(=O)[C@H](OC(C)=O)[C@H](c2ccc(OC)cc2)Cc2c1cccc2C(F)(F)F | – | 6200 nM | – | 13% | 10% | 8%
23 | COc1ccc([C@@H]2Cc3cc(C(F)(F)F)ccc3N(CCN(C)C)C(=O)[C@@H]2CC(C)=O)cc1 | 2.7 | – | – | 23% | 28% | 28%
24 | COc1cccc([C@@H]2Cc3cc(Cl)ccc3N(CCN(C)C)C(=O)[C@@H]2OC(C)=O)c1 | – | – | – | 5% | 3% | 2%
25 | COc1ccc([C@@H]2Cc3cc(OC)ccc3N(CCN(C)C)C(=O)[C@@H]2OC(C)=O)cc1 | 1.2 | – | – | 15% | 10% | 8%
26 | CNc1ccc([C@@H]2Cc3c(cccc3C(F)(F)F)N(CCN(C)C)C(=O)[C@@H]2C)cc1 | – | 330 nM | – | 14% | 20% | 18%
27 | COc1ccc([C@@H]2Cc3c(cccc3C(F)(F)F)N(CCN(C)C)C(=O)[C@@H]2C)cc1OC | – | 3800 nM | – | 3% | 5% | 5%
28 | COc1ccc([C@@H]2Cc3cc(SC)ccc3N(CCN(C)C)C(=O)[C@@H]2OC(C)=O)cc1 | 2 | 600 nM | – | 19% | 21% | 20%
29 | COc1ccc([C@@H]2Cc3ccccc3N(CCN(C)C)C(=O)[C@@H]2OC(C)=O)cc1 | 1.2 | – | – | 8% | 13% | 8%

Continued, in another order:

Row | logP [2] | IC50 ([3]; Oryctolagus cuniculus, Aorta) | IC50 [3] | SMILES | Decrease in blood pressure [1] | Decrease in blood pressure [4] | Decrease in blood pressure [5]
30 | 4.6 | 100 nM | – | C=CC[C@H]1C(=O)N(CCN(C)C)c2cccc(C(F)(F)F)c2C[C@H]1c1ccc(OC)cc1 | 24% | 29% | –
31 | – | 1100 nM | – | COc1ccc([C@@H]2Cc3c(cccc3C(F)(F)F)N(CCCN(C)C)C(=O)[C@@H]2C)cc1 | 24% | 24% | 22%
32 | – | 160 nM | – | C[C@H]1C(=O)N(CCN(C)C)c2cccc(C(F)(F)F)c2C[C@H]1c1ccc(O)cc1 | 10% | 7% | 5%
33 | – | 76 nM | – | COc1ccc([C@@H]2Cc3c(cccc3C(F)(F)F)N(CCN(C)C)C(=O)[C@@H]2C)cc1 | 28% | 22% | 22%
34 | – | 4200 nM | – | COc1ccc([C@@H]2Cc3c(cccc3C(F)(F)F)N(CCN(C(C)C)C(C)C)C(=O)[C@@H]2C)cc1 | 14% | 8% | 8%
35 | – | 150 nM | – | COc1ccc([C@@H]2Cc3c(cccc3C(F)(F)F)N(CCN(C)C)C(=O)[C@@H]2OC(C)=O)cc1 | 31% | 20% | 27%
36 | – | 950 nM | – | COc1ccc([C@@H]2Cc3c(cccc3C(F)(F)F)N(CCNC(C)C)C(=O)[C@@H]2C)cc1 | 17% | 10% | 15%
37 | 2.1 | – | – | COc1ccc([C@@H]2Cc3c(cccc3C(F)(F)F)N(CCN(C)C)C(=O)[C@@H]2O)cc1 | 21% | 28% | 26%
38 | – | 6200 nM | – | COc1ccc([C@@H]2Cc3c(cccc3C(F)(F)F)N(CC[N+](C)(C)C)C(=O)[C@@H]2C)cc1.[I-] | 25% | 21% | 22%
39 | – | 810 nM | – | COc1ccc([C@@H]2Cc3c(cccc3C(F)(F)F)N(CCN(C)C(C)C)C(=O)[C@@H]2C)cc1 | 18% | 14% | 15%
40 | – | 360 nM | – | COc1ccc([C@@H]2Cc3c(cccc3C(F)(F)F)N(CC(C)N(C)C)C(=O)[C@@H]2C)cc1 (stereo in doubt; 15l) | 26% | 14% | 17%
41 | – | – | 400 nM | COc1ccc([C@@H]2Cc3c(cccc3C(F)(F)F)N(CC(C)N(C)C)C(=O)[C@@H]2C)cc1 (stereo in doubt; 15m) | – | 12% | 16%
42 | – | – | 5900 nM | COc1ccc([C@@H]2Cc3c(cccc3C(F)(F)F)N(C(C)CN(C)C)C(=O)[C@@H]2C)cc1 (stereo in doubt; 15n) | 15% | – | –
43 | – | – | 2300 nM | COc1ccc([C@@H]2Cc3c(cccc3C(F)(F)F)N(C(C)CN(C)C)C(=O)[C@@H]2C)cc1 (stereo in doubt; 15o) | 16% | 16% | 16%
